Measurements published in publication PMC6368478 (ACS infectious diseases, 2018).

What was measured:
Sts-1HP [1] = target: T1, Sts-1HP (Homo sapiens, UniProt Q8TF42); assay: OMFP fluorescence phosphatase assay, 1,536-well HTS; format: biochemical; details: for Averaged Max. Response (%): LOPAC pilot screen, 5.8 μM nominal concentration, triplicate, OMFP substrate
[2] = read-out: Counterscreen IC50; compound added after NaOH stop, 10-point titration
Procedure, shortened: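 Same reagents and protocol as the primary OMFP screen: Sts-1HP at 750 ng/mL final in 30 mM Tris HCl, 75 mM NaCl, 1 mM EDTA, 1 mM DTT; OMFP 50 μM final; 20 min at room temperature in the dark; stopped with NaOH (100 mM final). Test compound is added after the NaOH stop. Fluorescence read; 10-point 3-fold titration in triplicate. IC50 comes from a four-parameter sigmoidal fit with adjustable baseline.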

Sts-1HP Y596F = Sts-1HP Y596F (Homo sapiens, UniProt Q8TF42, Y607F); assay: pNPP inhibition analysis of Sts-1HP mutant; format: biochemical
Sequence of Sts-1HP Y596F (Q8TF42 384-647 Y607F): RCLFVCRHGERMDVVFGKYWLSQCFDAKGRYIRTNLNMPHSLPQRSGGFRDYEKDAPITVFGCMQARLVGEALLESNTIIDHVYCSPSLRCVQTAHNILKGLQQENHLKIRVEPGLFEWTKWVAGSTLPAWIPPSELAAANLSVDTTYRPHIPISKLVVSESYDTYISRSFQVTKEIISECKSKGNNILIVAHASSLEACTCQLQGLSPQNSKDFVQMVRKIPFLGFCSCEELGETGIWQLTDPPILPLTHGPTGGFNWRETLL
Procedure, shortened: (§1)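 Mutant Sts-1HP is expressed in E. coli BL21(DE3) and purified. Assay uses 20 mM Tris (pH 7.5), 150 mM NaCl, 5 mM MgCl2 and 1 mM βME with varying pNPP, following pNP release at 405 nm. Initial rates (<10% completion) are measured at several fixed inhibitor concentrations, with controls for compound optical interference, in triplicate. Ki is derived from Km in the presence of inhibitor via a Lineweaver-Burk competitive fit.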

SHP1 = SHP1 (Homo sapiens, UniProt P29350); assay: pNPP inhibition analysis, selectivity; format: biochemical; details: for Selectivity: more active against Sts-1 than SHP1: from Ki values, Table 4
Sequence of SHP1 (P29350 whole entry): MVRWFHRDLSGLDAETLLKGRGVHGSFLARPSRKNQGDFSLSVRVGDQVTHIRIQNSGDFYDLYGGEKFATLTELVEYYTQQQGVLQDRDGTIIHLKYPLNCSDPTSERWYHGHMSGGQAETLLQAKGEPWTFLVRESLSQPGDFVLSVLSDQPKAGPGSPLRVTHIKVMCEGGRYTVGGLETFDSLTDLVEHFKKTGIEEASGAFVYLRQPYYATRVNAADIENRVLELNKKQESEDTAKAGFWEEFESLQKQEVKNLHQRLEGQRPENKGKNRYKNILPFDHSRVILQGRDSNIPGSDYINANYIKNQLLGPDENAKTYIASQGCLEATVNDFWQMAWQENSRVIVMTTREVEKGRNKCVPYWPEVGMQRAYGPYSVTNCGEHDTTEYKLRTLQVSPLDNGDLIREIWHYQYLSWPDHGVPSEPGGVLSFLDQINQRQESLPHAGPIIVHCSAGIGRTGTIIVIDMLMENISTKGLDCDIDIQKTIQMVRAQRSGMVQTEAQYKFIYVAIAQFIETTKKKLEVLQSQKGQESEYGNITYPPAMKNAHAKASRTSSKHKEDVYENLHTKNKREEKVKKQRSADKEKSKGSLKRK

Sts-1HP [3] = target: T1, Sts-1HP; assay: pNPP absorbance phosphatase assay, inhibition analysis; format: biochemical; details: for Ki Ratio: Ki of construct / Ki of wild-type Sts-1HP, wild-type; for Mode of inhibition: double reciprocal plots, several inhibitor concentrations
Sts-1HP W494H = Sts-1HP W494H (Homo sapiens, UniProt Q8TF42, W505H); assay: pNPP inhibition analysis of Sts-1HP mutant; format: biochemical
Sequence of Sts-1HP W494H (Q8TF42 384-647 W505H): as the sequence (Q8TF42 384-647 Y607F) above, with W122H, F224Y counted along it
Procedure, shortened: as §1

Sts-1HP W494L = Sts-1HP W494L (Homo sapiens, UniProt Q8TF42, W505L); assay: pNPP inhibition analysis of Sts-1HP mutant; format: biochemical
Sequence of Sts-1HP W494L (Q8TF42 384-647 W505L): as the sequence (Q8TF42 384-647 Y607F) above, with W122L, F224Y counted along it
Procedure, shortened: as §1

Sts-1HP W494F = Sts-1HP W494F (Homo sapiens, UniProt Q8TF42, W505F); assay: pNPP inhibition analysis of Sts-1HP mutant; format: biochemical
Sequence of Sts-1HP W494F (Q8TF42 384-647 W505F): as the sequence (Q8TF42 384-647 Y607F) above, with W122F, F224Y counted along it
Procedure, shortened: as §1

PTP-1B = target: T2, PTP-1B (Homo sapiens, UniProt P18031); assay: pNPP inhibition analysis, selectivity; format: biochemical; details: for Selectivity: more active against Sts-1 than PTP1B: from Ki values, Table 4
T2 sequence (P18031 1-435): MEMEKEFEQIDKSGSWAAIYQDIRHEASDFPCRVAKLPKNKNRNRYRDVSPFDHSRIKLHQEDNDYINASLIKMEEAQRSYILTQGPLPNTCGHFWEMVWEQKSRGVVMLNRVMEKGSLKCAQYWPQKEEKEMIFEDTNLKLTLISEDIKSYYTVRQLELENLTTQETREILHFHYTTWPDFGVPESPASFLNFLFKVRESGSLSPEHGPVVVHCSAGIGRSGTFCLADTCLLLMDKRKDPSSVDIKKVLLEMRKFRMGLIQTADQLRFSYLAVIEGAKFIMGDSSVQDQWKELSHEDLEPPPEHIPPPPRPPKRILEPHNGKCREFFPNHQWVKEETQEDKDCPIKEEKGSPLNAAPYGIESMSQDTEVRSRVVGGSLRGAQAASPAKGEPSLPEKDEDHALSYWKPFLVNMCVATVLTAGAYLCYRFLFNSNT

Sts-1HP Y596L = Sts-1HP Y596L (Homo sapiens, UniProt Q8TF42, Y607L); assay: pNPP inhibition analysis of Sts-1HP mutant; format: biochemical
Sequence of Sts-1HP Y596L (Q8TF42 384-647 Y607L): as the sequence (Q8TF42 384-647 Y607F) above, with F224L counted along it
Procedure, shortened: as §1

Sts-1 = details: cited from earlier work

T1 sequence (Q8TF42 384-647 limits assumed): as the sequence (Q8TF42 384-647 Y607F) above, with F224Y counted along it

Row | Structure (SMILES) | Averaged Max. Response (%) (Sts-1HP [1]) | IC50 [2] | IC50 (Sts-1HP [1]) | also measured
1 | NC(Cc1cc(O)c(O)cc1O)C(=O)O (racemic) [6-Hydroxy-DL-DOPA] | 64.86% | – | – | –
2 | O=C(O)C1=CC(=C(c2ccc(O)c(C(=O)O)c2)c2ccc(O)c(C(=O)O)c2)C=CC1=O [Aurintricarboxylic Acid] | 89.95% | – | – | –
3 | COc1cc(-c2ccc(/N=N/c3ccc4c(S(=O)(=O)O)cc(S(=O)(=O)O)c(N)c4c3O)c(OC)c2)ccc1/N=N/c1ccc2c(S(=O)(=O)O)cc(S(=O)(=O)O)c(N)c2c1O [Chicago Sky Blue] | – | > 14.5 µM | 1 µM | –
4 | Nc1c(/N=N/c2ccc(-c3ccc(/N=N/c4cc(S(=O)(=O)O)c5ccccc5c4N)cc3)cc2)cc(S(=O)(=O)O)c2ccccc12 [Congo Red] | – | > 14.5 µM | 0.92 µM | Ki (Sts-1HP Y596F): 0.23 ± 0.02 µM; Ki (SHP1): 3.88 ± 0.59 µM; Selectivity: more active against Sts-1 than SHP1 (SHP1): ~50 fold; Ki (Sts-1HP [3]): 0.079 ± 0.02 µM; Ki Ratio (Sts-1HP [3]): 1; Mode of inhibition (Sts-1HP [3]): competitive inhibition; Ki (Sts-1HP W494H): 1.07 ± 0.03 µM; Ki (Sts-1HP W494L): 1.46 ± 0.13 µM; Ki (Sts-1HP W494F): 1.42 ± 0.32 µM; Ki (PTP-1B): 1.47 ± 0.34 µM; Selectivity: more active against Sts-1 than PTP1B (PTP-1B): approximately 20 fold; Ki (Sts-1HP Y596L): 0.94 ± 0.05 µM
5 | CN(C)[C@@H]1C(O)=C(C(N)=O)C(=O)[C@@]2(O)C(O)=C3C(=O)c4c(O)ccc(Cl)c4[C@@H](O)[C@H]3C[C@@H]12 [Demeclocycline] | – | > 14.5 µM | 4.7 µM | –
6 | CN(N=O)c1cc(O)ccc1O [Dephostatin] | 43.47% | – | – | –
7 | C[C@H]1c2cccc(O)c2C(=O)C2=C(O)[C@]3(O)C(=O)C(C(N)=O)=C(O)[C@@H](N(C)C)[C@@H]3[C@@H](O)[C@@H]21 [Doxycycline] | 45.03% | > 14.5 µM | 4.1 µM | Ki (Sts-1HP Y596F): 390 ± 40 µM; Selectivity: more active against Sts-1 than SHP1 (SHP1): more than 200 fold; Ki Doxycycline (SHP1; pNPP substrate): No Inhibition; Ki (Sts-1HP [3]): 99 ± 19 µM; Ki Ratio (Sts-1HP [3]): 1; Mode of inhibition (Sts-1HP [3]): competitive inhibition; Ki (Sts-1HP W494H): 1480 ± 90 µM; Ki (Sts-1HP W494L): 730 ± 40 µM; Ki (Sts-1HP W494F): 1420 ± 110 µM; Selectivity: more active against Sts-1 than PTP1B (PTP-1B): more than 200 fold; Ki Doxycycline (PTP-1B; pNPP substrate): No Inhibition; Ki (Sts-1HP Y596L): 490 ± 50 µM
8 | Cc1cc(-c2ccc(/N=N/c3ccc4c(S(=O)(=O)O)cc(S(=O)(=O)O)c(N)c4c3O)c(C)c2)ccc1/N=N/c1ccc2c(S(=O)(=O)O)cc(S(=O)(=O)O)c(N)c2c1O [Evans Blue] | – | 23.6 µM | 3.1 µM | Ki (Sts-1HP [3]): 0.39 ± 0.11 µM
9 | O=c1cc(O)cc(/C=C/c2ccc(O)c(O)c2)o1 [Hispidin] | 44.44% | – | – | –
10 | C[C@](N)(Cc1ccc(O)c(O)c1)C(=O)O [L-α-methyl DOPA] | 57.45% | – | – | –
11 | C=C1c2c(Cl)ccc(O)c2C(=O)C2=C(O)[C@]3(O)C(=O)C(C(N)=O)=C(O)[C@@H](N(C)C)[C@@H]3[C@@H](O)[C@H]12 [Meclocycline] | – | > 14.5 µM | 1.8 µM | –
12 | C=C1c2cccc(O)c2C(=O)C2=C(O)[C@]3(O)C(=O)C(C(N)=O)=C(O)[C@@H](N(C)C)[C@@H]3[C@@H](O)[C@H]12 [Methacycline] | – | > 14.5 µM | 0.67 µM | Ki (Sts-1HP [3]): 326 ± 35 µM
13 | CN(N=O)c1ccc(O)c(O)c1 [Methyl-3,4-Dephostatin] | 46.07% | – | – | –
14 | CN(C)c1ccc(O)c2c1C[C@H]1C[C@H]3[C@H](N(C)C)C(O)=C(C(N)=O)C(=O)[C@@]3(O)C(O)=C1C2=O [Minocycline] | 32.59% | – | – | –
15 | O=c1c(O)c(-c2ccc(O)cc2O)oc2cc(O)cc(O)c12 [Morin] | 44.94% | – | – | –
16 | O=C(Nc1ccc(C(=O)Nc2ccc(C(=O)Nc3ccc(S(=O)(=O)O)c4cc(S(=O)(=O)O)cc(S(=O)(=O)O)c34)cc2)cc1)Nc1ccc(C(=O)Nc2ccc(C(=O)Nc3ccc(S(=O)(=O)O)c4cc(S(=O)(=O)O)cc(S(=O)(=O)O)c34)cc2)cc1 [NF-279] | – | > 29 µM | – | –
17 | CN(C)[C@@H]1C(O)=C(C(N)=O)C(=O)[C@@]2(O)C(O)=C3C(=O)c4c(O)cccc4[C@@](C)(O)[C@H]3[C@H](O)[C@@H]12 [Oxytetracyline] | – | > 14.5 µM | – | –
18 | O=C1C(=NNc2ccc(S(=O)(=O)O)cc2)C(c2ccc([N+](=O)[O-])cc2)=NN1c1ccccc1 [PHPS1, 4-[2-[1,5-dihydro-3-(4-nitrophenyl)-5-oxo-1-phenyl-4H-pyrazol-4-ylidene]hydrazinyl]-benzenesulfonic acid] | – | – | 17.6 µM | Ki (Sts-1): 1 µM
19 | Cc1nc(N=Nc2cc(S(=O)(=O)O)c3cc([N+](=O)[O-])cc(S(=O)(=O)O)c3c2)c(COP(=O)(O)O)c(C=O)c1O [PPNDS] | – | > 29 µM | – | –
20 | Nc1c(S(=O)(=O)O)cc(Nc2ccc(Nc3nc(Cl)nc(Nc4cccc(S(=O)(=O)O)c4)n3)c(S(=O)(=O)O)c2)c2c1C(=O)c1ccccc1C2=O [Reactive Blue 2] | 58.99% | – | – | –
21 | CN(C)[C@@H]1C(O)=C(C(N)=O)C(=O)[C@@]2(O)C(O)=C3C(=O)c4c(O)cccc4[C@@](C)(O)[C@H]3C[C@@H]12 [Tetracycline] | – | > 14.5 µM | 1.9 µM | Ki (Sts-1HP [3]): 199 ± 20 µM
